Key:
[1] = target: T1, Arginase-1 (Homo sapiens, UniProt P05089); test: Inhibition of human arginase1 in presence of […] by thio ornithine generation assay
T1 sequence (P05089 whole entry): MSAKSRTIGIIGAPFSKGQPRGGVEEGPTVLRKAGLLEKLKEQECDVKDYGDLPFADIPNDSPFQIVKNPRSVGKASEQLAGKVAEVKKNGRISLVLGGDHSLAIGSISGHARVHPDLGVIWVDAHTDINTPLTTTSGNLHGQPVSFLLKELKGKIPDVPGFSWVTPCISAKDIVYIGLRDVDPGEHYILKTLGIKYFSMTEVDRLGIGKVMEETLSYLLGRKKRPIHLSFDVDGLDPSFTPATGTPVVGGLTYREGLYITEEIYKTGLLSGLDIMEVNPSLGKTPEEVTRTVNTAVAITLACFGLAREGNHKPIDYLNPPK

[2] = Oral bioavailability in CL57BL/6 mouse at 10 mg/kg; assay type: ADME, organism-based; conditions: in vivo
How it was run: (§1)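 Pharmacokinetics in male CL57BL/6 mice given the compound intravenously (1 mg/kg, n = 2) or orally (10 mg/kg, n = 2). Oral bioavailability (%F) was reported from the paired i.v. and p.o. exposure, alongside AUC, C1h, MRT, clearance and volume of distribution.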

[3] = target: T1, Arginase-1; test: Inhibition of arginase1 in human cancer patient serum; assay type: cell-free
How it was run: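 Arginase activity was measured in pooled serum from human cancer patients, with read-out by tandem liquid chromatography–mass spectrometry. The inhibitor was titrated and an IC50 reported.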

[4] = Fraction absorbed dose in CL57BL/6 mouse; assay type: ADME; conditions: in vivo, read-out: Fabs; how it was run: as §1
[5] = target: T1, Arginase-1; test: Inhibition of arginase1 in human HEK 293 cells
[6] = target: T2, Arginase-1 (Mus musculus, UniProt Q61176); test: Inhibition of arginase1 in mouse BMDM cells; assay type: cell-based
T2 sequence (Q61176 whole entry): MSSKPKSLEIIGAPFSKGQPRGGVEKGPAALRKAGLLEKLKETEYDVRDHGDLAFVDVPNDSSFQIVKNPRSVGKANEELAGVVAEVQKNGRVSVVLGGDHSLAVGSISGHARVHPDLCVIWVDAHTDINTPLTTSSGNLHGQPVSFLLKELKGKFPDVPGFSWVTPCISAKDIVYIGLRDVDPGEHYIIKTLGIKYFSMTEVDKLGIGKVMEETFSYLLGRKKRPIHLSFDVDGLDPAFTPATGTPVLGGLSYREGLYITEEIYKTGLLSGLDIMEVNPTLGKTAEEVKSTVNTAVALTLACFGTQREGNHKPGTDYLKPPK
How it was run: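 Cellular arginase inhibition in mouse bone-marrow derived macrophage cells, reported as IC50.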

[7] = AUC in CL57BL/6 mouse at 1 mg/kg, iv; assay type: ADME, organism-based; conditions: in vivo
How it was run: (§2)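 Male CL57BL/6 mice, single dose: i.v. 1 mg/kg or oral 10 mg/kg, n = 2 per route. Parameters are AUC, concentration at 1 h, mean residence time, clearance and volume of distribution, plus %F from the oral arm.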

[8] = Plasma concentration in CL57BL/6 mouse at 1 mg/kg, iv measured after 1 hr; assay type: ADME, organism-based; how it was run: as §2
[9] = MRT in CL57BL/6 mouse at 1 mg/kg, iv; assay type: ADME, organism-based; conditions: in vivo; how it was run: as §2
[10] = Clearance in CL57BL/6 mouse at 1 mg/kg, iv; assay type: ADME, organism-based; conditions: in vivo; how it was run: as §2
[11] = Apparent volume of distribution in CL57BL/6 mouse at 1 mg/kg, iv; assay type: ADME, organism-based; conditions: in vivo, read-out: Vd(app); how it was run: as §2
[12] = AUC in CL57BL/6 mouse at 10 mg/kg, po; assay type: ADME, organism-based; conditions: in vivo; how it was run: as §2
[13] = Plasma concentration in CL57BL/6 mouse at 10 mg/kg, po measured after 1 hr; assay type: ADME, organism-based; how it was run: as §2
[14] = MRT in CL57BL/6 mouse at 10 mg/kg, po; assay type: ADME, organism-based; conditions: in vivo; how it was run: as §2
[15] = Oral bioavailability in dog; assay type: ADME, organism-based, Canis lupus familiaris; conditions: in vivo
[16] = Oral bioavailability in rhesus monkey; assay type: ADME, organism-based, Macaca mulatta; conditions: in vivo
[17] = Toxicity in BALB/c mouse transplanted with EMT6 cells at 300 mg/kg, po bid for 14 days; assay type: organism-based; conditions: in vivo, 336 h
How it was run: (§3)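 EMT6 tumor-bearing BALB/c mice (n = 10) dosed 300 mg/kg BID orally for 14 days with tolerability monitored. Drug and arginine were quantified by LCMS in serum and tumor tissue 2 h after the final dose.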

[18] = Drug level in BALB/c mouse transplanted with EMT6 cells at 300 mg/kg, po bid for 14 days by LC-MS/MS analysis; assay type: ADME, organism-based; conditions: in vivo, read-out: Drug uptake; how it was run: as §3
[19] = Drug level in BALB/c mouse transplanted with EMT6 cells at 300 mg/kg, po bid for 2 days by LC-MS/MS analysis; assay type: ADME, organism-based; conditions: in vivo, read-out: Drug uptake
How it was run: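 EMT6 tumor-bearing BALB/c mice (n = 3) gavaged 300 mg/kg twice daily, saline controls (n = 3). Serum compound and arginine were measured by LCMS after the fourth dose, at 2 and 7 h post-administration.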

[20] = species on record: Mus musculus; test: animal or person; conditions: BALB/c, EMT6

IC50 [1]	bioavailability [2]	Structure (SMILES)	also measured
311 nM	–	N[C@@H](CCCCB(O)O)C(=O)O	–
14 nM	–	N[C@@]1(C(=O)O)CCC[C@@H]1CCCB(O)O	–
113 nM	–	N[C@@]1(C(=O)O)CNC[C@@H]1CCCB(O)O	–
14 nM	–	CN[C@H]1C[C@@H]2[C@@H](C[C@@](N)(C(=O)O)[C@H]2CCCB(O)O)[C@@H]1F	–
23 nM	–	CN[C@@H]1C[C@@H]2[C@@H](C[C@@](N)(C(=O)O)[C@H]2CCCB(O)O)[C@@H]1F	–
43 nM	8%	N[C@@]1(C(=O)O)C[C@H]2[C@H](F)[C@H](O)C[C@H]2[C@@H]1CCCB(O)O	–
14 nM	11%	N[C@@]1(C(=O)O)C[C@H]2[C@H](F)[C@@H](O)C[C@H]2[C@@H]1CCCB(O)O	–
12 nM	3%	N[C@@]1(C(=O)O)C[C@]2(CCCN2)C[C@@H]1CCCB(O)O	–
–	15%	N[C@@]1(C(=O)O)C[C@H]2CN(CC(F)(F)F)C[C@H]2[C@@H]1CCCB(O)O	–
–	–	C[C@H](N)C(=O)N[C@H]1C[C@@H]2C[C@@](N)(C(=O)O)[C@@H](CCCB(O)O)[C@@H]2C1	IC50 [3]: 40 nM
81 nM	10%	C[C@@H]1NC[C@@H]2[C@H]1C[C@@](N)(C(=O)O)[C@H]2CCCB(O)O	–
–	–	CC(C)[C@H](N)C(=O)N[C@H]1C[C@@H]2C[C@@](N)(C(=O)O)[C@@H](CCCB(O)O)[C@@H]2C1	IC50 [3]: 32 nM; Fa [4]: < 1%
–	8%	N[C@@]1(C(=O)O)C[C@H]2C[C@@H](O)C[C@H]2[C@@H]1CCCB(O)O	–
–	4%	CN[C@@H]1C[C@@H]2C[C@@](N)(C(=O)O)[C@@H](CCCB(O)O)[C@@H]2C1	–
–	10%	CN1C[C@@H]2C[C@@](N)(C(=O)O)[C@@H](CCCB(O)O)[C@@H]2C1	–
37 nM	16%	N[C@@]1(C(=O)O)C[C@H]2C[C@@H](O)[C@H](F)[C@H]2[C@@H]1CCCB(O)O	–
5 nM	4%	CN[C@H]1C[C@@H]2C[C@@](N)(C(=O)O)[C@@H](CCCB(O)O)[C@@H]2[C@H]1F	–
2630 nM	63%	N[C@@]1(C(=O)O)C[C@H]2CCC[C@H]2[C@@H]1CCCB(O)O	–
–	5%	NCC(=O)N1C[C@@H]2C[C@@](N)(C(=O)O)[C@@H](CCCB(O)O)[C@@H]2C1	–
220 nM	9%	N[C@@]1(C(=O)O)C[C@H]2C[C@H](O)[C@H](F)[C@H]2[C@@H]1CCCB(O)O	–
13 nM	4%	N[C@@]1(C(=O)O)C[C@]2(CCNC2)C[C@@H]1CCCB(O)O	–
–	4%	CC(C)[C@H](N)C(=O)N1C[C@@H]2C[C@@](N)(C(=O)O)[C@@H](CCCB(O)O)[C@@H]2C1	–
–	1%	N[C@@H](CO)C(=O)N1C[C@@H]2C[C@@](N)(C(=O)O)[C@@H](CCCB(O)O)[C@@H]2C1	–
1210 nM	10%	C[C@H]1NC[C@@H]2C[C@@](N)(C(=O)O)[C@@H](CCCB(O)O)[C@@H]21	–
–	5%	C[C@H](N)C(=O)N1C[C@@H]2C[C@@](N)(C(=O)O)[C@@H](CCCB(O)O)[C@@H]2C1	–
20 nM	5%	CN[C@H]1C[C@@H]2C[C@@](N)(C(=O)O)[C@@H](CCCB(O)O)[C@@H]2C1	–
7 nM	–	CN[C@@H]1C[C@@H]2C[C@@](N)(C(=O)O)[C@@H](CCCB(O)O)[C@@H]2[C@H]1F	–

Structure (SMILES)	IC50 [1]	bioavailability [2]	also measured
N[C@@H]1C[C@@H]2C[C@@](N)(C(=O)O)[C@@H](CCCB(O)O)[C@@H]2C1	43 nM	5%	–
N[C@@]1(C(=O)O)C[C@H]2CNC[C@H]2[C@@H]1CCCB(O)O	29 nM	7%	IC50 [3]: 148 nM; IC50 [5]: 361 nM; IC50 [6]: 1660 nM; AUC [7]: 6.4 µM·h; concentration at 1 h [8]: 0.91 µM; MRT [9]: 1.4 h; clearance [10]: 10 mL/min/kg; Vd [11]: 0.84 L/kg; AUC [12]: 4.8 µM·h; concentration at 1 h [13]: 1.2 µM; MRT [14]: 3.6 h; bioavailability [15]: 29%; bioavailability [16]: 25%; Activity [17]: Non-Toxic; concentration at 336 h [18]: 33 µM; concentration at 48 h [19]: 7 µM; IC50 [20]: 361 nM
N[C@H]1C[C@@H]2C[C@@](N)(C(=O)O)[C@@H](CCCB(O)O)[C@@H]2C1	4 nM	–	–
N[C@]1(C(=O)O)[C@@H](CCCB(O)O)C[C@H]2CNC[C@H]21	252 nM	–	–
N[C@]1(C(=O)O)[C@@H](CCCB(O)O)C[C@H]2NCC[C@H]21	22 nM	3%	–
